Eleven compounds from ChEMBL document CHEMBL1143270, “Identification of amidoheteroaryls as potent inhibitors of mutant (V600E) B-Raf kinase with in vivo activity” (Bioorg Med Chem Lett, 2009) can be followed below.

Format in all cases: ADME, organism-based
The nature of data set [1]: Half life in Wistar rat at 3 mg/kg, iv and 10 mg/kg, po. As to conditions: in vivo.
A short description of data set [2]: Clearance in Wistar rat at 3 mg/kg, iv and 10 mg/kg, po. As to conditions: in vivo.
The nature of data set [3]: Volume of distribution at steady state in Wistar rat at 3 mg/kg, iv and 10 mg/kg, po. As to conditions: in vivo, read-out: Vdss.
Data set [4] can be described thus: Bioavailability in Wistar rat at 3 mg/kg, iv and 10 mg/kg, po. As to conditions: in vivo. The method in brief: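 Male Han Wistar rats. The iv dose was given as a DMA/PEG/saline (40/40/20) solution and the po dose as a 0.1% HPMC suspension.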

What is called half-life is the time needed for the level to fall by half in the phase considered. High values mean slow decline, low ones rapid decline. Broadly, the bioavailability is dose-corrected exposure relative to a reference, in per cent.

Structures are written as SMILES.

On to `COc1cncc(NC(=O)c2cc(NC(=O)c3cccc(C(C)(C)C#N)c3)ccc2C)c1`, for which, in data set [1], the half-life is 30 min. In addition, the clearance in data set [2] stood at 56 mL/min/kg. In addition, the Vd in data set [3] is 1.7 L/kg.

The compound `CNc1ccc(NC(=O)c2cc(NC(=O)c3cccc(C(C)(C)C#N)c3)ccc2C)cn1` gave a half-life in data set [1] of 36 min. The compound further gave a bioavailability in data set [4] of 15%. For the same compound, the clearance in data set [2] stood at 53.5 mL/min/kg. Moreover, the Vd in data set [3] turned out to be 1.7 L/kg.

Compound `Cc1ccc(NC(=O)c2cccc(C(C)(C)C#N)c2)cc1C(=O)Nc1cncc(Cl)c1` showed a half-life in data set [1] of 54 min. The same compound registered a bioavailability in data set [4] of 45%. The clearance in data set [2] is 60 mL/min/kg. Moreover, the Vd in data set [3] came out at 3.1 L/kg.

`Cc1ccc(NC(=O)c2cccc(C(C)(C)C#N)c2)cc1C(=O)Nc1cnc(N)c(Cl)c1`: the half-life in data set [1] is 60 min. In data set [4], this compound had a bioavailability of 30%. In data set [2], this compound came in with a clearance of 9.5 mL/min/kg. The Vd in data set [3] was 0.8 L/kg.

In data set [1], `Nc1ncc(NC(=O)c2cc(NC(=O)c3cccc(C(F)(F)F)c3)ccc2Cl)cc1Cl` had a half-life of 84 min. In data set [4], the bioavailability is 96%. Further, in data set [2], the clearance is 11 mL/min/kg. In addition, the Vd in data set [3] was found to be 1.2 L/kg.

Consider `Cc1ccc(NC(=O)c2cccc(C(C)(C)C#N)c2)cc1C(=O)Nc1cccnc1`, for which, in data set [1], the half-life is 96 min. In data set [4], the bioavailability is 17%. The compound further returned a clearance in data set [2] of 42.5 mL/min/kg. The Vd in data set [3] worked out at 2.5 L/kg.

As to `CC(=O)Nc1ccc(NC(=O)c2cc(NC(=O)c3cccc(C(C)(C)C#N)c3)ccc2C)cn1`, in data set [1], the half-life is 42 min. Besides, in data set [4], the bioavailability is 10%. Further, in data set [2], the clearance was 64 mL/min/kg. Moreover, in data set [3], the Vd was 2.7 L/kg.

In data set [1], `Cc1ccc(NC(=O)c2cc(NC(=O)c3cccc(C(C)(C)C#N)c3)ccc2C)cn1` gave a half-life of 48 min. The bioavailability in data set [4] is 73%. In data set [2], the clearance was 47.5 mL/min/kg. Also, the Vd in data set [3] was determined as 2.9 L/kg.

In the case of `Cc1ccc(NC(=O)c2cccc(C(F)(F)F)c2)cc1C(=O)Nc1cnc(N)c(Cl)c1`, the half-life in data set [1] is 96 min. In addition, the bioavailability in data set [4] turned out to be 78%. In data set [2], this compound had a clearance of 8 mL/min/kg. Also, the Vd in data set [3] worked out at 1 L/kg.

`Cc1ccc(NC(=O)c2cccc(C(C)(C)C#N)c2)cc1C(=O)Nc1ccc(N)nc1` gave a half-life in data set [1] of 36 min. In data set [2], the clearance worked out at 75.5 mL/min/kg. Further, the Vd in data set [3] amounted to 2.3 L/kg.

Turning to `Cc1cncc(NC(=O)c2cc(NC(=O)c3cccc(C(C)(C)C#N)c3)ccc2C)c1`, the half-life in data set [1] is 48 min. For the same compound, the bioavailability in data set [4] amounted to 4%. For the same compound, in data set [2], the clearance amounted to 32.5 mL/min/kg. Moreover, in data set [3], the Vd turned out to be 1.4 L/kg.
